CHT block = inhibitors of human choline transporter CHT | CHT-expressing cells, membrane potential dye, choline response; hits give low values | 310,000 compounds, 0.86% hits | B-score at 10 µM | Q9GZV3 | AID 488975;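 active = B-score over 3 SD under the library average, and starting fluorescence ratio not unusually high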;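 also: choline stimulus applied at its EC90 after an EC20 pre-addition; B-score computed on integrated fluorescence ratio after choline addition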
Cl transport mod = KCC2 (human) Cl- transport modulation; Q9H2X9; KCC2 cells, thallium flux FluoZin-2 fluorescence; B-score of Tl+ flux slope (higher = more flux/activation; lower = inhibition) at 10 µM; 190,000 compounds, 2.2% hits;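 active = thallium flux slope and its plate-corrected score both differing from the plate sample mean at a set confidence after two filtering rounds, in either direction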;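 also: slope of fluorescence scaled to starting intensity during 10 to 20 s after thallium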
Rad51 HR inh = blocks human Rad51 in homologous recombination. Q06609. hRad51 DNA strand exchange, fluorescence dequenching. inhibition, % at 10 µM. 200,000 compounds, 0.085% hits;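 active = inhibition above 40% at the single screening dose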
Target sequence (Q06609 whole entry, looked up): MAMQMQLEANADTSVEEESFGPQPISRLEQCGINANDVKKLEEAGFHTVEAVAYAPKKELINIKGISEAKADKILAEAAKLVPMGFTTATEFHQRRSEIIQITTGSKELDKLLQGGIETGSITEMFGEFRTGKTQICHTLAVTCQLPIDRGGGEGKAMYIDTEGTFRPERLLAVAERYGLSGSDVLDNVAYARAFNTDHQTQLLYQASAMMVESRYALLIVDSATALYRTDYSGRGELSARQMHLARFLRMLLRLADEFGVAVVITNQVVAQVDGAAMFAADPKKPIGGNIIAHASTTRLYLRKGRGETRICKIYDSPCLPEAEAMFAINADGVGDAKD
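Material: hRad51 filaments on single-stranded DNA; Reagent: Donor/quencher-labelled 47-bp dsDNA substrate; Compound: 10 µM final, single point; Schedule: 37 °C 15-min filament assembly, 30-min compound preincubation, 15-min exchange; Technique: FRET fluorescence, excitation 485 nm, emission 520 nm; Benchmarks: control wells and blank wells on each plate.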
CHT PAM = allosterically activates the human high affinity choline transporter. CHT-expressing cells, membrane potential dye, choline EC20; hits give high values; LV-AA mutant CHT in HEK293 cells. B-score at 10 µM. 310,000 compounds, 0.49% hits;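 active = initial fluorescence not abnormally high and integrated response B-score, plate-corrected, over 3 SD above library mean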
CHT act confirm = confirmation of human choline transporter (CHT) activators; shares compounds with CHT PAM; CHT-expressing cells, membrane potential dye fluorescence (FDSS); % of choline EC20–EC90 response window; HEK293 expressing CHT LV-AA mutant; choline added at its EC20; activation, % at 10 µM; 2,500 compounds, 91% hits;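 active = primary screen active, with duplicate mean activation above negative control mean plus 3 SD, cut at about 11% in these data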
HEK293 MP dye = counter-screen for CHT activators: effect in parental HEK293 cells. shares compounds with CHT PAM. membrane potential dye fluorescence (FDSS); measured after EC20 choline addition. ratio readout change at 10 µM, hits read low. 2,500 compounds, 62% hits;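 active = duplicate-averaged ratio beyond 3 SD from buffer wells, up or down, though filed actives are nearly all decreases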
Large screens that a line does not name were inactive (follow-up assays come after a bar, where shown). A selection: hits, their analogues and other compounds. The true share with any hit is near 2.6%.

Cc1cc(N2CCOCC2)nc(N2CCOCC2)n1	none | CHT act confirm 76 | HEK293 MP dye -40
CC1CN(C(=O)c2c(Br)cnn2C)CC(C)O1 (stereo unspecified)	none
CCOC(=O)N1CCN=C1SCc1ccc(Cl)c(Cl)c1	none
Cc1nn(S(=O)(=O)c2ccccc2)c(C)c1Sc1ccc([N+](=O)[O-])cc1	CHT PAM 8 | CHT act confirm 29 | HEK293 MP dye inactive
CN(C)Cc1cc(C(C)(C)c2cc(CN(C)C)c(O)c(CN(C)C)c2)cc(CN(C)C)c1O	CHT PAM 8.3 | CHT act confirm 52 | HEK293 MP dye -58
CCc1cccc(CC)c1NC(=O)C1SC(=Nc2ccccc2C)C(c2nc3ccccc3s2)=C1N (stereo unspecified)	none (no result: Rad51 HR inh)
Cc1noc(C)c1COC(=O)c1cc(F)c(F)cc1Cl	none
Cc1cc(C)n2nc(SCc3ccccc3)nc2n1	none
Cc1cccc2cc(-c3ccccc3)c(-c3ccccc3)c[n+]12	none | CHT act confirm 56 | HEK293 MP dye -53
COc1ccc(C(C(=O)NC(C)C)N(C(=O)CCC(=O)Nc2nccs2)c2ccccc2F)cc1 (stereo unspecified)	none
Cc1ccccc1OCC(=O)NCc1ccccc1	none
CCOC(=O)CN1C(=O)S/C(=C/c2cc(C)n(C)c2C)C1=O	none
O=C(COC(=O)c1cccc(S(=O)(=O)N2CCCC2)c1)NCc1ccccc1	none
Cc1ccn2c(Nc3ccc4c(c3)OCO4)c(-c3ccccn3)nc2c1	CHT PAM 6.3 | CHT act confirm 51 | HEK293 MP dye inactive
O=C(O)COc1ccc(/C=C/c2nc3ccc([N+](=O)[O-])cc3s2)cc1	CHT PAM 6.7 | CHT act confirm 46 | HEK293 MP dye -52
COc1cc(C(=O)Nc2ccc3c(c2)ncn3C)cc(OC)c1OC	none (no result: Cl transport mod, Rad51 HR inh)
O=C(Nc1ccccc1Cl)NC1CCCCCCC1	none (no result: Cl transport mod, Rad51 HR inh)
COc1ccccc1C(=O)N1C(CC(=O)Nc2cc(Cl)ccc2C)C(=O)NC2CCCCC21 (stereo unspecified)	none (no result: Cl transport mod) | CHT act confirm 24 | HEK293 MP dye inactive
CCOP(=O)(OCC)C(NCc1ccccc1)c1ccc(Br)cc1 (stereo unspecified)	none | CHT act confirm 29 | HEK293 MP dye inactive
Cc1ccn2cc(-c3ccc(O)c(O)c3)nc2c1	none (no result: Cl transport mod, Rad51 HR inh) | CHT act confirm 36 | HEK293 MP dye -40
O=C(CC12CC3CC(CC(C3)C1)C2)Nc1ccccc1N1CCOCC1	none
CN1CCN(CC(=O)Nc2sc3c(c2C(=O)Nc2ccccc2)CCCC3)CC1	none (no result: Cl transport mod, Rad51 HR inh) | CHT act confirm 45 | HEK293 MP dye -31
O=C(NC1CCCCC1)C(c1cccs1)N(Cc1cccs1)C(=O)c1ccco1 (stereo unspecified)	none | CHT act confirm 29 | HEK293 MP dye inactive
Clc1cccc(C[n+]2cc(-c3ccccc3)n3c2CCC3)c1	CHT PAM 8.8 | CHT act confirm 67 | HEK293 MP dye -43
Cc1onc(-c2c(F)cccc2Cl)c1C(=O)NCCO	none
O=C(c1ccc(Cl)c(S(=O)(=O)NCc2ccco2)c1)N1CCN(c2ccc(F)cc2)CC1	none (no result: Cl transport mod)
COc1ccc(C(=O)C[n+]2cc(Br)cc3ccccc32)cc1[N+](=O)[O-]	none (no result: Cl transport mod, Rad51 HR inh) | CHT act confirm 31 | HEK293 MP dye -38
CC1=NN(c2nc3ccccc3[nH]2)C(=O)/C1=C/N(C)C	none | CHT act confirm 46 | HEK293 MP dye -33
CN(C(=O)CSc1nc(-c2ccc(C(C)(C)C)cc2)c(C#N)c(=O)[nH]1)C1CCCCC1	none (no result: Cl transport mod, Rad51 HR inh)
CC12CC(O)C3c4ccc(O)cc4CCC3C1CC/C2=N\O (stereo unspecified)	none (no result: Cl transport mod, Rad51 HR inh)
CCOC(=O)C1CCCN(C(=O)C2CCC(CNS(=O)(=O)c3ccc(NC(C)=O)cc3)CC2)C1 (stereo unspecified)	none (no result: Cl transport mod) | CHT act confirm inactive | HEK293 MP dye inactive
CCOC(=O)C1(Cc2cccc(OC)c2)CCN(CC2CC=CCC2)CC1 (stereo unspecified)	none
CC(NC(=O)C1CCN(C(=O)Nc2ccccc2)CC1)c1ccccc1 (stereo unspecified)	none (no result: Cl transport mod, Rad51 HR inh) | CHT act confirm inactive | HEK293 MP dye inactive
O=C(OCC(=O)N1CCCC1)c1c2c(nc3ccccc13)CCCCC2	none
COc1ccc([N+](=O)[O-])cc1N(CC(O)CN(CC(C)C)CC(C)C)S(=O)(=O)c1ccccc1 (stereo unspecified)	CHT PAM 13 (no result: Cl transport mod, Rad51 HR inh) | CHT act confirm 42 | HEK293 MP dye inactive
Cn1nnc2cc(C(=O)Nc3cccnc3)ccc21	CHT PAM 6.7 | CHT act confirm 52 | HEK293 MP dye -34
O=C(COC(=O)c1c2c(nc3ccccc13)CCCCC2)NCc1ccc2c(c1)OCO2	CHT PAM 8.7 | CHT act confirm 36 | HEK293 MP dye inactive
O=C1CCC(C(=O)N(Cc2cccs2)C2(C(=O)NC3CCCCC3)CCCCC2)N1 (stereo unspecified)	CHT PAM 7 (no result: Cl transport mod) | CHT act confirm 31 | HEK293 MP dye inactive
COc1cc(Cn2ccnc2)c(OC)cc1Cn1ccnc1	CHT PAM 13 | CHT act confirm 81 | HEK293 MP dye -83
COc1ccc(N(C)C(=O)c2oc(=O)c3ccccc3c2-c2ccccc2)c(OC)c1	CHT PAM 6.3 | CHT act confirm 33 | HEK293 MP dye inactive
CCCN(CCC)C(=O)c1oc2ccccc2c1NC(=O)Cc1cccc(OC)c1	CHT PAM 16 (no result: Cl transport mod, Rad51 HR inh) | CHT act confirm 29 | HEK293 MP dye inactive
c1ccc2c(c1)NC1(CCCCCC1)n1c-2nc2ccccc21	none
CCOC(=O)N1CCN(c2c(NCc3ccc(F)cc3)c(=O)c2=O)CC1	none | CHT act confirm inactive | HEK293 MP dye inactive
Cc1ccc(C)c(S(=O)(=O)N2CCN(C(=O)c3cc(S(=O)(=O)NCc4ccccc4)ccc3C)CC2)c1	none (no result: Cl transport mod, Rad51 HR inh) | CHT act confirm 22 | HEK293 MP dye inactive
CCCCCN1C2=NCCN2c2ccccc21	none | CHT act confirm 34 | HEK293 MP dye -31
Cc1oc2ccc(NS(=O)(=O)c3ccc(C(C)(C)C)cc3)cc2c1C(=O)Nc1ccccc1	none
C/C(=N\NC(=O)c1ccccc1)c1cccc(Br)c1	none | CHT act confirm inactive | HEK293 MP dye inactive
Cc1cc[n+](CC(=O)c2cccc([N+](=O)[O-])c2)c2ccccc12	CHT PAM 8.8 (no result: Cl transport mod, Rad51 HR inh) | CHT act confirm 49 | HEK293 MP dye -58
COC(=O)CN1CCN(C(c2ccccc2)c2ccccc2)CC1	none
CN(C)CCN(Cc1cc2cc3c(cc2nc1Cl)OCO3)C(=O)c1ccco1	CHT PAM 6.8 (no result: Cl transport mod, Rad51 HR inh) | CHT act confirm 55 | HEK293 MP dye -56
O=C(NCCCN1CCOCC1)c1cc(-c2ccccc2)nc2ccccc12	none (no result: Cl transport mod, Rad51 HR inh)
CCN1CCN(C(=S)Nc2ccc3nc(N4CCN(CC)CC4)cc(C)c3c2)CC1	none | CHT act confirm 27 | HEK293 MP dye -37
CC(C)C(CCNCc1ccccn1)c1ccc(Cl)cc1 (stereo unspecified)	CHT PAM 6.7 (no result: Cl transport mod, Rad51 HR inh) | CHT act confirm 17 | HEK293 MP dye inactive
COCCNc1nc(-c2ccccc2)nc2ccccc12	none | CHT act confirm 31 | HEK293 MP dye -36
Cc1ccc(-c2nc(CN(C)C)cc(CN(C)C)c2O)cc1	none

Compound activity deposited in PubChem by several laboratories.
